Legend:
[1] = Inhibition of wild type Escherichia coli ATCC 25922 DNA gyrase subunit 2GyrA/2GyrB assessed as pBR322 supercoiling after 1 hr
[2] = AUC in Wistar rat at 1 mg/kg, iv administered as bolus dose; type: ADME, organism-based; parameters: dose 1 mg/kg, route intravenous; details: plasma
In short: (§1)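 Male Wistar rats (n = 3) dosed by iv bolus (0.5 or 1 mg/kg) or orally (1 or 10 mg/kg); iv vehicles included pH 4.5 aqueous solution, 5% DMSO in water, or 10% PG/10% PEG400 in water pH 7; oral as pH 5.6 aqueous suspension or microsuspension in 7.5% modified gelatin. Blood sampled by preimplanted catheter over 24 h; plasma by LC-MS/MS, LOQ 1.5 ng/mL.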

Pseudomonas aeruginosa = assay: Antibacterial activity against wild type Pseudomonas aeruginosa ATCC 27853 assessed as growth inhibition by broth microdilution method; type: functional
Topoisomerase IV = Topoisomerase IV (Staphylococcus aureus, UniProt P0C1S7+P0C1U9); assay: Inhibition of wild type Staphylococcus aureus ATCC 29213 topoisomerase-4 subunit 2GrlA/2GrlB assessed as pBR322 relaxation after 1 hr; type: protein-complex assay
[3] = Intrinsic clearance in mouse liver microsomes at 1 uM; type: ADME, Microsome; details: read-out: CLH
[4] = Half life in Wistar rat at 1 mg/kg, iv administered as bolus dose and 10 mg/kg, po; type: ADME, organism-based; details: in vivo; in short: as §1
Staphylococcus aureus [5] = assay: Antibacterial activity against NXL-101-resistant Staphylococcus aureus A-234 harboring DNA gyrase subunit A D83N mutant assessed as growth inhibition by broth microdilution method; type: functional
Streptococcus pneumoniae = assay: Antibacterial activity against wild type Streptococcus pneumoniae ATCC 49619 assessed as growth inhibition by broth microdilution method; type: functional
DNA gyrase = DNA gyrase (Staphylococcus aureus, UniProt P0A0K8+P20831); assay: Inhibition of wild type Staphylococcus aureus DNA gyrase subunit 2GyrA/2GyrB assessed as pBR322 supercoiling after 1 hr; type: protein-complex assay
Escherichia coli = assay: Antibacterial activity against wild type Escherichia coli ATCC 25922 assessed as growth inhibition by broth microdilution method; type: functional
[6] = Oral bioavailability in Wistar rat at 10 mg/kg; type: ADME, organism-based; details: in vivo; in short: as §1
Staphylococcus aureus [7] = assay: Antibacterial activity against wild type Staphylococcus aureus ATCC 29213 assessed as growth inhibition by broth microdilution method; type: functional
[8] = Intrinsic clearance in rat liver microsomes at 1 uM; type: ADME, Microsome; details: read-out: CLH
[9] = Volume of distribution at steady state in Wistar rat at 1 mg/kg, iv administered as bolus dose and 10 mg/kg, po; type: ADME, organism-based; details: in vivo, read-out: Vdss; in short: as §1
[10] = AUC in Wistar rat at 10 mg/kg, po; type: ADME, organism-based; parameters: dose 10 mg/kg, route oral; details: plasma; in short: as §1
[11] = Intrinsic clearance in human liver microsomes at 1 uM; type: ADME, Microsome; details: read-out: CLH
[12] = Clearance in Wistar rat at 1 mg/kg, iv administered as bolus dose; type: ADME, organism-based; parameters: dose 1 mg/kg, route intravenous; details: in vivo; in short: as §1
Staphylococcus aureus [13] = assay: Antibacterial activity against methicillin and quinolone-resistant Staphylococcus aureus A-798 assessed as growth inhibition by broth microdilution method; type: functional
[14] = Inhibition of wild type Escherichia coli ATCC 25922 DNA topoisomerase-4 subunit 2ParC/2ParE assessed as pBR322 relaxation after 1 hr
Enterococcus faecium = assay: Antibacterial activity against vancomycin-resistant Enterococcus faecium A-949 assessed as growth inhibition by broth microdilution method; type: functional
DNA gyrase subunit A [15] = target: DNA gyrase subunit A (Staphylococcus aureus, UniProt P20831, D83N); assay: Inhibition of NXL-101-resistant Staphylococcus aureus DNA gyrase D83N mutant assessed as pBR322 supercoiling after 1 hr
DNA gyrase subunit A [16] = target: DNA gyrase subunit A (Staphylococcus aureus, UniProt P20831, S84L); assay: Inhibition of quinolone-resistant Staphylococcus aureus A-798 DNA gyrase S84L mutant assessed as pBR322 supercoiling after 1 hr
Staphylococcus aureus [17] = assay: Antibacterial activity against NXL-101-resistant Staphylococcus aureus harboring DNA gyrase D83N mutant assessed as growth inhibition by broth microdilution method; type: functional
hERG (KCNH2) = hERG (KCNH2) (Homo sapiens, UniProt Q12809); assay: Inhibition of human ERG expressed in CHO cells at 10 uM after 3 mins by patch clamp assay relative to control; type: cell-based; details: CHO cells that express human ERG
hERG (KCNH2), sequence (Q12809 whole entry): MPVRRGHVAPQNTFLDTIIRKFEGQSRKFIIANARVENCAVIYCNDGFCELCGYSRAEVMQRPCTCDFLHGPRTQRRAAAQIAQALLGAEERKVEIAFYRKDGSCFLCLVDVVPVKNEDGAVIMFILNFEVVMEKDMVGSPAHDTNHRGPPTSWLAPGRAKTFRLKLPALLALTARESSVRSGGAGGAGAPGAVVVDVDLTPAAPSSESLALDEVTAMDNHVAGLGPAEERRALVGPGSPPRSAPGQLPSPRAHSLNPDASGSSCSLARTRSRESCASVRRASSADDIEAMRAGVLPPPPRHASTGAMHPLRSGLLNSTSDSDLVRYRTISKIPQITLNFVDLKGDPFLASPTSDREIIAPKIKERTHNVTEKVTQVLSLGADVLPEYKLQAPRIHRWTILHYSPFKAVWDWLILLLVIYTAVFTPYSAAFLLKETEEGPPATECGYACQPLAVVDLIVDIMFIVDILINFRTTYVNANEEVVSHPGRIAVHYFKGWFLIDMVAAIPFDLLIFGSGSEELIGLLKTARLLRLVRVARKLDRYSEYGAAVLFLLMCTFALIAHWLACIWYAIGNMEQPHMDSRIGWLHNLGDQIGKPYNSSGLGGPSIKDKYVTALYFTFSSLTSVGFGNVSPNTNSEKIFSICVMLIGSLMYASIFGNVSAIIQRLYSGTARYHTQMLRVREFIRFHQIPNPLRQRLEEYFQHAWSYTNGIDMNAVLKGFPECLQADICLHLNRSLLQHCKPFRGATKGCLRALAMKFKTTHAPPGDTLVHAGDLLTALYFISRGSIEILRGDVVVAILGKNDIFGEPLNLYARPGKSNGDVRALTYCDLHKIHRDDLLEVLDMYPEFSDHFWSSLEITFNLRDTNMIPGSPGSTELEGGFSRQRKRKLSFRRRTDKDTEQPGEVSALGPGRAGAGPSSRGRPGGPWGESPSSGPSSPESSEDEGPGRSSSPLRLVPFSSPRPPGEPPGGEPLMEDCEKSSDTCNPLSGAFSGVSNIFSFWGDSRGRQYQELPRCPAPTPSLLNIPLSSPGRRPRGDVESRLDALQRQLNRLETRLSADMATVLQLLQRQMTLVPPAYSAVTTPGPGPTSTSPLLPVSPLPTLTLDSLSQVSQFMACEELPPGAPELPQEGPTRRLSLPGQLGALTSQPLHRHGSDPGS

| SMILES | IC50 [1] [nM] | MIC (Pseudomonas aeruginosa) [µg/mL] | IC50 (Topoisomerase IV) [nM] | MIC (Staphylococcus aureus [5]) [µg/mL] | MIC (Streptococcus pneumoniae) [µg/mL] | IC50 (DNA gyrase) [nM] | MIC (Escherichia coli) [µg/mL] | MIC (Staphylococcus aureus [7]) [µg/mL] | MIC (Staphylococcus aureus [13]) [µg/mL] | IC50 [14] [nM] | MIC (Enterococcus faecium) [µg/mL] | IC50 (DNA gyrase subunit A [15]) [nM] | IC50 (DNA gyrase subunit A [16]) [nM] | MIC (Staphylococcus aureus [17]) [µg/mL] | other results |
| --- | --- | --- | --- | --- | --- | --- | --- | --- | --- | --- | --- | --- | --- | --- | --- |
| COc1ccc2nccc(CC[C@@H]3CC[C@@H](NCc4ccc5c(n4)NC(=O)CS5)CO3)c2n1 | 120 | > 8 | 500 | 1 | 0.06 | 30 | 1 | 0.03 | – | – | – | – | – | – | AUC [2]: 463 ng·h/mL; microsomal CLint at 1 µM [3]: 954 µL/min/mg; half-life [4]: 1.2 h; bioavailability [6]: 29%; microsomal CLint at 1 µM [8]: > 1250 µL/min/mg; Vd [9]: 3.2 L/kg; AUC [10]: 1320 ng·h/mL; microsomal CLint at 1 µM [11]: 347 µL/min/mg; clearance [12]: 36 mL/min/kg |
| COc1ccc2nccc(NC(=O)[C@H]3CC[C@H](NCc4ccc5c(n4)NC(=O)CS5)CC3)c2n1 | – | 8 | 125 | – | 0.063 | 30 | 0.25 | 0.015 | 0.015 | 8 | 0.063 | 8000 | 8 | 0.25 | – |
| O=c1ccc2ccc(F)c3c2n1CC3CN1CCC(NCc2cc3c(cn2)OCCO3)CC1 (centres undefined) | – | > 8 | 2000 | – | 0.015 | 125 | 1 | 0.015 | 0.015 | 500 | 0.06 | 2000 | 30 | 1 | – |
| COc1ccc2nccc(C(O)C[C@@H]3CC[C@@H](NCc4ccc5c(n4)NC(=O)CS5)CO3)c2n1 (mixture of isomers) | 500 | > 8 | > 8000 | 0.5 | 0.03 | < 30 | 1 | 0.03 | – | < 30 | – | – | – | – | inhibition at 0.05 h, 10 µM (hERG (KCNH2)): 99% |
| O=C(O)c1cn(C2CC2)c2cc(N3CCNCC3)c(F)cc2c1=O [CIPROFLOXACIN] | 500 | 0.25 | – | – | 1 | – | 0.016 | 0.25 | > 8 | – | > 8 | – | – | 0.25 | – |
